The record followed here is ChEMBL document CHEMBL4219067, “Synthesis and activity evaluation of a series of cholanamides as modulators of the liver X receptors” (Bioorg Med Chem, 2018).

Active and inactive are the calls of the source. No cut-off for these calls is given here.

The target of one assay is T1, Oxysterols receptor LXR-alpha (Homo sapiens) (UniProt Q13133).
T1 sequence (whole entry): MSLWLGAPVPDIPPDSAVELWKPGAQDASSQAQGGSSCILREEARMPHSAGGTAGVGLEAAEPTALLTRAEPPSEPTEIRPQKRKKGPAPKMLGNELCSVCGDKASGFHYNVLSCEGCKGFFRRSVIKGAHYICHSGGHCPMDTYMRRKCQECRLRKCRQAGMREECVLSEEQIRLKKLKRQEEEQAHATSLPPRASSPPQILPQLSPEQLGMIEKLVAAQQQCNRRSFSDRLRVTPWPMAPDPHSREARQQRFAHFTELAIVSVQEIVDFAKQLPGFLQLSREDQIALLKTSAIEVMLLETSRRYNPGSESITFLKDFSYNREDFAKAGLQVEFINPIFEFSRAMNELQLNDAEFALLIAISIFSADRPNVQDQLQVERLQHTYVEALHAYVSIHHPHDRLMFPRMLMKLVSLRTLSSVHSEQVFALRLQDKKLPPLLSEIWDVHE
Put plainly: Agonist activity at human full length LXRalpha expressed in […] cells co-expressing human pSG5/RXRalpha at 10 uM after 18 hrs by luciferase reporter gene assay relative to GW3965. Type of assay: cell-based. The gist of the method:
(§1)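 BHK21 cells co-transfected with an RXR plasmid, a full-length human LXRα or LXRβ expression vector and the pGL3/LRELuc reporter. Steroids were added alone at 10 µM and luciferase activity was read. Activity is expressed as % induction relative to GW3965 1 µM (100%). Means ± S.E. of 3 independent experiments; one-way ANOVA with Dunnett's test versus the no-steroid control.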
As for `C[C@H](CCC(=O)N(C)C)[C@H]1CC[C@H]2[C@@H]3C[C@@H]4OC[C@@]5(CC[C@@H](O)C=C45)[C@H]3CC[C@]12C`, the outcome was Active.

In the case of `C[C@H](CCC(=O)N(C)C)[C@H]1CC[C@H]2[C@@H]3CC=C4C[C@@H](O)CC[C@]4(C)[C@H]3CC[C@]12C`, the outcome was Active.

For the compound `C[C@H](CCC(=O)N(C)C)[C@H]1CC[C@H]2[C@@H]3CC[C@H]4C[C@@H](O)[C@@H]5C[C@]4(CO5)[C@H]3CC[C@]12C`, the result was inactive.

As for `C[C@H](CCC(=O)N(C)C)[C@H]1CC[C@H]2[C@@H]3CC[C@H]4C[C@H](O)[C@@H]5C[C@]4(CO5)[C@H]3CC[C@]12C`, the outcome was inactive.

As for `C[C@H](CCC(=O)N(C)C)[C@H]1CC[C@H]2[C@@H]3CC[C@@H]4C[C@H](O)CC[C@]4(C)[C@H]3CC[C@]12C`, the result was Active.

A further assay deals with T1, Oxysterols receptor LXR-alpha (Homo sapiens). The assay can be described thus: Antagonist activity at human full length LXRalpha expressed in […] cells co-expressing human pSG5/RXRalpha assessed as inhibition of GW3965-induced receptor activation at 10 uM after 18 hrs by luciferase reporter gene assay. Type of assay: cell-based. An outline of the steps:
(§2)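 Antagonist mode in BHK21 cells co-transfected with an RXR plasmid, a full-length human LXRα or LXRβ vector and the pGL3/LRELuc luciferase reporter. Steroids at 10 µM were co-administered with the synthetic agonist GW3965. Luciferase output is given as % of the GW3965 1 µM response. Means ± S.E., n=3 independent experiments; Dunnett's test after one-way ANOVA.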
For `C[C@H](CCC(=O)N(C)C)[C@H]1CC[C@H]2[C@@H]3C[C@H](O)[C@@H]4C[C@H](O)CC[C@]4(C)[C@H]3CC[C@]12C`, the inhibition result is “Active”.

As to `C[C@H](CCC(=O)N(C)C)[C@H]1CC[C@H]2[C@@H]3CC=C4C[C@@H](O)CC[C@]4(C)[C@H]3CC[C@]12C`, the inhibition result is “Active”.

Turning to `C[C@H](CCC(=O)N(C)C)[C@H]1CC[C@H]2[C@@H]3CC[C@H]4C[C@@H](O)[C@@H]5C[C@]4(CO5)[C@H]3CC[C@]12C`, the inhibition entry was “Active”.

Take `C[C@H](CCC(=O)N(C)C)[C@H]1CC[C@H]2[C@@H]3CC[C@H]4C[C@H](O)[C@@H]5C[C@]4(CO5)[C@H]3CC[C@]12C`: the inhibition result was “Active”.

The target of another assay is T2, Oxysterols receptor LXR-beta (Homo sapiens) (UniProt P55055).
T2 sequence (whole entry): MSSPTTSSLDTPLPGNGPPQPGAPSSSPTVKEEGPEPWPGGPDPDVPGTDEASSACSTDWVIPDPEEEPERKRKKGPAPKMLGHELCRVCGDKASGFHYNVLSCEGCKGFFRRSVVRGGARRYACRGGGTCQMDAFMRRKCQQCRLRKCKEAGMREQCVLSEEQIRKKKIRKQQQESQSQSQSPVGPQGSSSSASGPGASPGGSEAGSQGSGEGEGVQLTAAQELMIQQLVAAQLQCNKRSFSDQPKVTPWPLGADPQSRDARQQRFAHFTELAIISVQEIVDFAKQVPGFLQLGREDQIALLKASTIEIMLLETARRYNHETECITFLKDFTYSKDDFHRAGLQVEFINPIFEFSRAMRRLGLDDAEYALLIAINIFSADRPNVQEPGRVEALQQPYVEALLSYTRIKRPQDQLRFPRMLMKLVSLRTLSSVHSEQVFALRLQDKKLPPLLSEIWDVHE
Put plainly: Agonist activity at human full length LXRbeta expressed in […] cells co-expressing human pSG5/RXRalpha at 10 uM after 18 hrs by luciferase reporter gene assay relative to GW3965. The class given is cell-based. An outline of the steps:
as §1
(A reporter such as luciferase makes a cellular process visible.)
As for `C[C@H](CCC(=O)N(C)C)[C@H]1CC[C@H]2[C@@H]3C[C@H](O)[C@@H]4C[C@H](O)CC[C@]4(C)[C@H]3CC[C@]12C`, the outcome was Active.

For the compound `C[C@H](CCC(=O)N(C)C)[C@H]1CC[C@H]2[C@@H]3CC=C4C[C@@H](O)CC[C@]4(C)[C@H]3CC[C@]12C`, the result was Active.

In the case of `C[C@H](CCC(=O)N(C)C)[C@H]1CC[C@H]2[C@@H]3CC[C@H]4C[C@@H](O)[C@@H]5C[C@]4(CO5)[C@H]3CC[C@]12C`, the outcome was inactive.

Consider `C[C@H](CCC(=O)N(C)C)[C@H]1CC[C@H]2[C@@H]3CC[C@H]4C[C@H](O)[C@@H]5C[C@]4(CO5)[C@H]3CC[C@]12C`, for which the result was inactive.

As to `C[C@H](CCC(=O)N(C)C)[C@H]1CC[C@H]2[C@@H]3CC[C@@H]4C[C@H](O)CC[C@]4(C)[C@H]3CC[C@]12C`, the result was inactive.

Another assay deals with T2, Oxysterols receptor LXR-beta (Homo sapiens). The assay can be described thus: Antagonist activity at human full length LXRbeta expressed in […] cells co-expressing human pSG5/RXRalpha assessed as inhibition of GW3965-induced receptor activation at 10 uM after 18 hrs by luciferase reporter gene assay. The class given is cell-based. An outline of the steps:
as §2
As for `C[C@H](CCC(=O)N(C)C)[C@H]1CC[C@H]2[C@@H]3C[C@H](O)[C@@H]4C[C@H](O)CC[C@]4(C)[C@H]3CC[C@]12C`, the inhibition entry is “Active”.

Turning to `C[C@H](CCC(=O)N(C)C)[C@H]1CC[C@H]2[C@@H]3C[C@@H]4OC[C@@]5(CC[C@@H](O)C=C45)[C@H]3CC[C@]12C`, the inhibition result was “inactive”.

Consider `C[C@H](CCC(=O)N(C)C)[C@H]1CC[C@H]2[C@@H]3CC=C4C[C@@H](O)CC[C@]4(C)[C@H]3CC[C@]12C`, for which the inhibition entry was “Active”.

With `C[C@H](CCC(=O)N(C)C)[C@H]1CC[C@H]2[C@@H]3CC[C@H]4C[C@@H](O)[C@@H]5C[C@]4(CO5)[C@H]3CC[C@]12C`, the inhibition result is “Active”.

In the case of `C[C@H](CCC(=O)N(C)C)[C@H]1CC[C@H]2[C@@H]3CC[C@H]4C[C@H](O)[C@@H]5C[C@]4(CO5)[C@H]3CC[C@]12C`, the inhibition result was “Active”.
